Laboratory results published in ChEMBL document CHEMBL3272112, “Cycloalkanones. 8. Hypocholesterolemic activity of long-chain ketones related to pentadecanone” (J Med Chem, 1976).

Assays:
Rattus norvegicus [1] = experiment: Hypocholesterolemic activity in Sprague-Dawley rat assessed as serum cholesterol level at 10 mg/kg/day, po administered via intubation measured on day 10 by Liebermann-Burchard method relative to control; format: functional
Summary of the method: (§1)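 Male Sprague-Dawley rats given compound homogenized in 1% CMC once daily at 11:00 a.m. by oral intubation needle (0.2 cc), doses calculated on weekly body weights; tail-vein blood drawn 24 h after last dose; nonhemolyzed serum (30 μ) assayed by modified Liebermann-Burchard method; N = 8; % of control, mean ± SD; Student's t test.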

Rattus norvegicus [2] = experiment: Hypocholesterolemic activity in Sprague-Dawley rat assessed as serum cholesterol level at 10 mg/kg/day, po administered via intubation measured on day 16 by Liebermann-Burchard method relative to control; format: functional; summary of the method: as §1
Rattus norvegicus [3] = experiment: Toxicity in Sprague-Dawley rat assessed as increase in body weight at 10 mg/kg/day measured on day 10 (reference value: 160 +/- 13%); format: organism-based; details: in vivo
Rattus norvegicus [4] = experiment: Hypocholesterolemic activity in Sprague-Dawley rat assessed as serum cholesterol level at 10 mg/kg/day, po administered via intubation measured on day 4 by Liebermann-Burchard method relative to control; format: functional; summary of the method: as §1
Rattus norvegicus [5] = experiment: Toxicity in Sprague-Dawley rat assessed as increase in body weight at 10 mg/kg/day measured on day 16 (reference value: 195 +/- 16%); format: organism-based; details: in vivo
Rattus norvegicus [6] = experiment: Uterotrophic activity in ovariectomized weaned Sprague-Dawley rat assessed as uterine weight at 10 ug/kg/day measured after 3 days (reference value: 100 +/- 15%); format: ADME, organism-based, Uterus; details: in vivo, 0.01 mg/kg, 72 h
Summary of the method: (§2)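 Weaned rats were ovariectomized and left untreated for 3 days. They were then dosed for 3 days with 17-ethinylestradiol 10 µg/kg/day or test compound 10 mg/kg/day, with 1% CMC as the vehicle control. Rats were then killed and the uterus removed, trimmed and weighed. Results are % of control uterine weight, mean ± SD; N = 7; Student's t test.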

Rattus norvegicus [7] = experiment: Uterotrophic activity in ovariectomized weaned Sprague-Dawley rat assessed as uterine weight at 10 mg/kg/day measured after 3 days (reference value: 100 +/- 15%); format: ADME, organism-based, Uterus; details: in vivo, 72 h; summary of the method: as §2

| Activity (Rattus norvegicus [6]) [%] | Activity (Rattus norvegicus [7]) [%] | Compound | Activity (Rattus norvegicus [1]) [%] | Activity (Rattus norvegicus [2]) [%] | Activity (Rattus norvegicus [3]) [%] | Activity (Rattus norvegicus [4]) [%] | Activity (Rattus norvegicus [5]) [%] |
| --- | --- | --- | --- | --- | --- | --- | --- |
|  |  | CCCCCCCCCC(=O)CCCCCC | 89 | 77 | 169 | 89 | 207 |
| 372 |  | C#C[C@]1(O)CC[C@H]2[C@@H]3CCc4cc(O)ccc4[C@H]3CC[C@@]21C [ETHINYL ESTRADIOL] |  |  |  |  |  |
|  |  | CCCCCCCCCCCCCC(C)=O | 113 | 98 | 156 | 114 | 233 |
|  |  | CCCCCCCCCCCCC(=O)CCC | 89 | 103 | 175 | 65 | 213 |
|  |  | CCCCCCCCCCCCCC(=O)CC | 83 | 92 | 167 | 64 | 212 |
|  |  | CCOC(=O)C(C)(C)Oc1ccc(Cl)cc1 [CLOFIBRATE] | 98 | 106 |  | 100 |  |
|  | 76 | CCCCCCCCCCCCCCCC(C)=O | 75 | 74 | 165 | 83 | 229 |
|  |  | CCCCCCCCC(=O)CCCCCCC | 97 | 72 | 167 | 102 | 209 |
|  |  | CCCCCCCCCCCC(=O)CCCC | 89 | 94 | 165 | 63 | 206 |
|  |  | CCCCCCCCCCC(=O)CCCCC | 92 | 100 | 168 | 70 | 209 |
|  |  | CCCCCCCCCCCCCCCCC(C)=O | 86 | 73 | 175 | 79 | 242 |
